One data set has as its system Hepatocyte. The data set can be described thus: Prodrug coversion in human hepatocytes assessed as triphosphate formation assesed per million cells at 10 uM incubated for 1 hr followed by compound washout by liquid chromatography coupled with mass spectrometry. Type of data set: ADME, cell-based. More on the design: dose 10 uM. In short, it runs like this:
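Confluent primary human hepatocytes (0.88 × 10⁶ cells/well, Williams E medium) were exposed to 10 μM compound for 1 h, then to drug-free medium for 23 h. Cells were collected during and after exposure and extracted. Triphosphate was quantified by LC/MS/MS and expressed per million cells.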

The nature of data set [1]: Cytotoxicity against human HuH7 cells after 3 days by fluorescence assay. Type of data set: cell-based. The settings on record: Huh-7 cells. In short, it runs like this: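 Huh-7 HCV replicon cells were seeded at 2000 cells/well in medium without Geneticin. Compounds were added as ten-point 1:3 DMSO dilutions in quadruplicate (final DMSO 0.44%), with […] as the 100% cytotoxicity control. After 3 days at 37 °C, cells were washed and given 400 nM calcein AM for 30 min at RT, and fluorescence read at ex 490/em 520 nm. Signal was normalized to DMSO and puromycin wells, and CC50 taken from a four-parameter Hill fit.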

Data set [2] is described as follows: Permeability across apical to basolateral side in human Caco2 cells at 10 uM after 1 to 2 hrs by LC/MS/MS analysis. Format: ADME, cell-based. The settings on record: Caco-2, read-out: permeability. The method in brief: (§1)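 Caco-2 monolayers were grown at least 21 days, and membrane integrity was checked by TEER after buffer equilibration. Test compound was dosed at 10 μM on the apical or basolateral side, in duplicate wells. Receiver samples at 1 and 2 h were precipitated with acetonitrile plus internal standard and run by LC/MS/MS.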
On the technique in general: Passage across Caco-2 layers is used to estimate intestinal permeability.

Data set [3] in a line: Metabolic stability in human liver S9 fraction assessed as extraction at 2 uM after 90 mins by LC/MS/MS analysis. Format: ADME, subcellular. The settings on record: read-out: Stability. In short, it runs like this:
(§2)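 Compound at 2 μM was incubated with human intestinal or hepatic S9 fraction plus NADPH and UDPGA for 90 min at 37 °C. Time-point samples were quenched in aqueous acetonitrile/methanol with internal standard and analysed by LC/MS/MS. Half-life came from an exponential first-order fit, and hepatic extraction was predicted from half-life using the well-stirred model.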

Data set [4] deals with Syrian golden hamster. Description: Cmax in golden syrian hamster assessed as liver triphosphate level at 5 mg/kg, po by LC/MS/MS analysis. Format: ADME, organism-based, Mesocricetus auratus. More on the design: dose 5 mg/kg, route oral. To be noted: in vivo. In short, it runs like this: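 Groups of 12 Golden Syrian hamsters were dosed orally at 5 mg-equiv/kg. Vehicle was EtOH/PEG400/water buffered with 50 mM pH 4 citrate at 2.5 mg-equiv/mL. Liver was homogenized in four volumes of ice-cold 0.1% KOH/67 mM EDTA in 70% MeOH containing 0.25 μM Cl-ATP, then centrifuged, dried and reconstituted in 1 mM ammonium phosphate pH 7.0. Triphosphate was measured by LC/MS/MS, with endogenous ATP checked for sample stability.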

Data set [5] in a line: AUC (0 to infinity) in jagular vein cannulated beagle dog at 0.5 mg/kg, iv by LC/MS/MS analysis. Format: ADME, organism-based, Canis lupus familiaris. To be noted: plasma. More on the design: time infinity, dose 0.5 mg/kg, route intravenous. The method in brief: (§3)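 Naive male beagle dogs got a single intravenous infusion of 0.5 mg/kg in EtOH/PEG 400/water 5/20/75, adjusted to pH 4 with HCl. EDTA-K3 blood was collected over 24 h and plasma isolated. Plasma was precipitated with acetonitrile to a final 60%, filtered, dried, reconstituted in 20% acetonitrile and analysed.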

Data set [6] in a line: Aqueous solubility of the compound in phosphate buffer at pH 7 by reverse-phase UPLC-UV method. Format: physicochemical. The method in brief: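 Excess solid was suspended in pH 7 phosphate buffer at ambient temperature, sonicated, then stirred for at least 2 h. After centrifugation, the supernatant was quantified by reverse-phase UPLC-UV.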
The nature of data set [7]: Lipophilicity, log D of the compound by HPLC/UV method. Type of data set: physicochemical. The method in brief: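 A 10 mM DMSO stock was diluted 1:100 into 1:1 acetonitrile/water, shaken 30 min, and analysed by HPLC/UV on a C18 column with 20 mM ammonium acetate/acetonitrile mobile phase.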
Data set [8] can be described thus: Permeability across basolateral to apical side in human Caco2 cells at 10 uM after 1 to 2 hrs by LC/MS/MS analysis. Type of data set: ADME, cell-based. To be noted: Caco-2, read-out: permeability. The method in brief: as §1
The next data set deals with Hepatitis C virus. Description: Antiviral activity against HCV genotype 1b infected in human HuH7 cells assessed as inhibition of viral replication after 3 days by luminescence assay. Type of data set: functional, organism-based, Hepacivirus hominis. The settings on record: Huh-7, 72 h. The method in brief:
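Multiplex replicon assay carrying a renilla luciferase reporter, with stable GT1b, 1a and 2a replicons and chimeric 2b, 3a, 4a, 5a and 6a replicons. 2000 replicon cells/well in medium without Geneticin. Ten-step 1:3 serial dilutions, four replicates, 0.44% DMSO final. Incubated 3 days at 37 °C, 5% CO₂. Luminescence normalised to DMSO wells and to protease-inhibitor (ITMN-191) wells. EC50 from a four-parameter Hill fit.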

The nature of data set [9]: Oral absorption in beagle dog at 5 mg/kg, po by LC/MS/MS analysis. Format: ADME, organism-based, Canis lupus familiaris. Details: dose 5 mg/kg, route oral. The settings on record: in vivo. The method in brief: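 Naive male beagle dogs were dosed once, orally at 5 mg/kg in EtOH/PEG 400/50 mM citrate buffer pH 4 (5/40/55), or intravenously at 0.5 mg/kg for reference. Plasma was sampled over 24 h and processed by acetonitrile precipitation. Bioavailability %F = AUC_po × Dose_iv / (AUC_iv × Dose_po).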

A short description of data set [10]: AUC (0 to infinity) in portal vein cannulated beagle dog at 0.5 mg/kg, iv by LC/MS/MS analysis. Type of data set: ADME, organism-based, Canis lupus familiaris. Details: time infinity, dose 0.5 mg/kg, route intravenous. To be noted: plasma. The method in brief:
as §3

The nature of data set [11]: Metabolic stability in serum (unknown origin). Format: ADME.
The nature of data set [12]: Half life in human intestinal S9 fraction at 2 uM by LC/MS/MS analysis. Type of data set: ADME, Intestine. The method in brief:
as §2

Data set [13] concerns Syrian golden hamster. Description: Cmax in golden syrian hamster assessed as liver triphosphate level at 1 mg/kg, iv by LC/MS/MS analysis. Format: ADME, organism-based, Mesocricetus auratus. More on the design: dose 1 mg/kg, route intravenous. The settings on record: in vivo. The method in brief:
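Golden Syrian hamsters in groups of 12, dosed iv at 1 mg-equiv/kg in EtOH/PEG400/water adjusted to pH 4 with HCl (0.5 mg-equiv/mL). Liver homogenised in ice-cold 70% MeOH with 0.1% KOH, 67 mM EDTA and 0.25 μM Cl-ATP internal standard, then centrifuged, dried and reconstituted. Triphosphate measured by LC/MS/MS; endogenous ATP checked for sample stability.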

Data set [14] in a line: Oral bioavailability in golden syrian hamster at 5 mg/kg. Format: ADME, organism-based, Mesocricetus auratus. The settings on record: in vivo.
Data set [15] addresses DNA-directed RNA polymerase, mitochondrial (Homo sapiens) (UniProt O00411). Description: Inhibition of mitochondrial RNA polymerase (unknown origin) assessed as inhibition of single nucleotide incorporation. To be noted: concentration not given here. In short, it runs like this:
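Reactions started with 500 μM (final) natural NTP or NTP analog. Time-point aliquots were quenched in EDTA/formamide, heated to 65 °C, resolved on 20% polyacrylamide/8 M urea gels, and product formation quantified by phosphorimaging.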

The next data set has as its system Huh-7. The data set can be described thus: Prodrug coversion in human HuH7 cells assessed as triphosphate formation at 10 uM after 24 hrs by liquid chromatography coupled with mass spectrometry. Type of data set: ADME, cell-based. To be noted: huh-7, 24 h. The method in brief: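 Huh-7 cells carrying the GT1b replicon, grown to confluency in 12-well plates (0.88 × 10⁶ cells/well). Exposed 24 h to 10 μM compound, then washed with ice-cold saline and extracted overnight in frozen 70% methanol. Dried extract resuspended in 1 mM ammonium phosphate pH 8.5. Triphosphate quantified by LC/triple-quadrupole MS.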

The term CC50 denotes the concentration at which the toxic effect on the cells reaches its halfway point. One may read the Cmax as the peak of the concentration-time curve. The term AUC(0-inf) denotes total exposure, with the tail of the curve extrapolated. Lower therefore signals low exposure. The term solubility denotes how much of the substance goes into solution per volume. A high value points to much dissolved substance. In general, logD refers to the decadic logarithm of the distribution of all forms, ionised or not, between an organic phase and buffer at a given pH. A lower logD goes with lower lipophilicity. What is called EC50 is the concentration needed to bring the measured effect to its halfway point. In general, half-life refers to the time needed for the level to fall by half in the phase considered. A low value points to rapid decline. In general, bioavailability refers to dose-corrected exposure relative to a reference, in per cent. Higher therefore signals good availability. By inhibition is commonly meant the drop in the measured response relative to a control, in per cent.

In brackets after ≈: the same amount, converted by molar mass.

DNA-directed RNA polymerase, mitochondrial (Homo sapiens), sequence (O00411 whole entry): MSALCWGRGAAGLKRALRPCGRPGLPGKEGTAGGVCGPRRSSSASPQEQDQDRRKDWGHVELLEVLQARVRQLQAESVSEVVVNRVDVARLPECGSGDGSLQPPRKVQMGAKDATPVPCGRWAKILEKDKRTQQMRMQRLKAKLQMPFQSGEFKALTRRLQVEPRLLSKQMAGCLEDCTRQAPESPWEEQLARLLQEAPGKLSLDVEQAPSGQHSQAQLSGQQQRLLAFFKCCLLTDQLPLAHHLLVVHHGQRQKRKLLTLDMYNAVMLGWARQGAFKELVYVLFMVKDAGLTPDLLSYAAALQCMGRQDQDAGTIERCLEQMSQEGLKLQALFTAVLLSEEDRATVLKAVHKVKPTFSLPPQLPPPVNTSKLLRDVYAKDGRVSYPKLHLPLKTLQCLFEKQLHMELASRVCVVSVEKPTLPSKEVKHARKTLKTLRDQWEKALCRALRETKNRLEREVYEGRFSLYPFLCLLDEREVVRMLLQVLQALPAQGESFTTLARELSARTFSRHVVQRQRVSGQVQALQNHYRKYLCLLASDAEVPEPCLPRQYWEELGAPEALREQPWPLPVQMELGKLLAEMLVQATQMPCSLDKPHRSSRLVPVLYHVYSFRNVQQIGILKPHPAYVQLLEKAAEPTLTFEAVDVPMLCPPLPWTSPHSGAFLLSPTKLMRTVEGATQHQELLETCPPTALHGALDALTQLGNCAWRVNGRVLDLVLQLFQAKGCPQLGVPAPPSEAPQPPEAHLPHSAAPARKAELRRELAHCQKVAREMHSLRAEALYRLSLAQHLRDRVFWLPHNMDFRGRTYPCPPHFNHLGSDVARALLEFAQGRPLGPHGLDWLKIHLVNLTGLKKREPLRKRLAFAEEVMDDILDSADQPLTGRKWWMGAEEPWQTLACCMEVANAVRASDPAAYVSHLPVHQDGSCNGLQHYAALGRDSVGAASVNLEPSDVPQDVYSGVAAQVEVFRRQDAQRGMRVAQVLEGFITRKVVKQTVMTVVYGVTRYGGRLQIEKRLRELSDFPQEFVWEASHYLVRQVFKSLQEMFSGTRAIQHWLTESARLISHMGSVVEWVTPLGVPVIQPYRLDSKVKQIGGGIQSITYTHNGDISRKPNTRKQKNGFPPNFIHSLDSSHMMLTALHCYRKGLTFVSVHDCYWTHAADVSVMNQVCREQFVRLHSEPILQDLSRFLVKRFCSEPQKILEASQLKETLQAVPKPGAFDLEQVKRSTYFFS

As for `CC[C@H](C)OC(=O)[C@H](C)NP(=O)(OC[C@H]1O[C@@](C#N)(c2ccc3c(N)ncnn23)[C@](C)(O)[C@@H]1O)Oc1ccccc1` (stereo partly drawn), the Drug metabolism entry with Hepatocyte is recorded as “Active”. Moreover, the CC50 at 72 h in data set [1] was over 89 µM. Moreover, the Papp A→B at 10 µM in [2] is 1.47 ×10⁻⁶ cm/s. Besides, the hepatic extraction ratio at 1.5 h, 2 µM in data set [3] came to 0.93. Also, the Cmax with Syrian golden hamster [4] is 1270 nM. Moreover, the figures for the total exposure AUC(0-inf) in [5] and in data set [10] were 0.12 µM·h and 0.8 µM·h, respectively. This compound also registered a solubility in data set [6] of 200 µg/mL (≈ 340 µM). In addition, the logD in data set [7] was 2.1. Further, in data set [8], the Papp B→A at 10 µM is 17.9 ×10⁻⁶ cm/s. The EC50 with Hepatitis C virus stood at 0.23 µM. The Fa in [9] came out at 16%. Also, the Stability result in data set [11] is recorded as “Stable”. The same compound gave a half-life at 2 µM in [12] of 9.87 h.
Consider `C[C@H](NP(=O)(OC[C@H]1O[C@@](C#N)(c2ccc3c(N)ncnn23)[C@](C)(O)[C@@H]1O)Oc1ccccc1)C(=O)OCC(C)(C)C` (stereo partly drawn), for which half-maximal cytotoxicity in data set [1] (CC50 at 72 h) was put at 85 µM. Moreover, the Papp A→B at 10 µM in [2] came to 0.69 ×10⁻⁶ cm/s. For the same compound, the hepatic extraction ratio at 1.5 h, 2 µM in [3] was determined as 0.94. For the same compound, the Cmax was found to be 1440 nM in the data set with Syrian golden hamster [4] and 5180 nM with Syrian golden hamster [13]. Further, the area under the curve AUC(0-inf) in [5] was 0.09 µM·h; in data set [10], 0.25 µM·h. Further, in data set [6], the concentration in solution (solubility) was 115 µg/mL (≈ 191 µM). For the same compound, the logD in data set [7] is 2.3. In [8], the Papp B→A at 10 µM stood at 29.1 ×10⁻⁶ cm/s. The EC50 with Hepatitis C virus was determined as 0.18 µM. Besides, the Fa in [9] turned out to be 13%. This compound came in with a bioavailability in data set [14] of 5.6%. This compound also had a half-life at 2 µM in [12] of 1.42 h.
On to `C[C@@]1(O)[C@H](O)[C@@H](CO)O[C@@]1(C#N)c1ccc2c(N)ncnn12`, for which the inhibition in [15] is 0.03%. In the data set on Hepatitis C virus, the EC50 is over 89 µM. Besides, the Drug metabolism with Huh-7 was under 0.5 µM.
As to `C[C@H](NP(=O)(OC[C@H]1O[C@@](C#N)(c2ccc3c(N)ncnn23)[C@](C)(O)[C@@H]1O)Oc1ccccc1)C(=O)OC1CCCC1` (stereo partly drawn), the Drug metabolism entry in the data set with Hepatocyte is “Active”. The same compound gave a CC50 at 72 h in [1] of over 89 µM. Also, the Papp A→B at 10 µM in data set [2] was 0.37 ×10⁻⁶ cm/s. For the same compound, the hepatic extraction ratio at 1.5 h, 2 µM in data set [3] is 0.95. Moreover, the Cmax with Syrian golden hamster [4] is 840 nM; with Syrian golden hamster [13] it was 2800 nM. In data set [6], this compound had a solubility of 10 µg/mL (≈ 16.7 µM). Moreover, the pH-dependent lipophilicity (logD) in data set [7] was found to be 2.2. In data set [8], the Papp B→A at 10 µM is 5.86 ×10⁻⁶ cm/s. For the same compound, the EC50 in the data set on Hepatitis C virus was 0.45 µM. This compound had a bioavailability in data set [14] of 6%. The compound further had a half-life at 2 µM in data set [12] of 0.5 h.

Source of the values: ChEMBL document CHEMBL3120104, “Discovery of the first C-nucleoside HCV polymerase inhibitor (GS-6620) with demonstrated antiviral response in HCV infected patients” (J Med Chem, 2014).
